# Rows were chosen to be rich in hits. Some 2.6% of all compounds tested hit in one or more screens of this group.
# esBAF inh – Bmi1 luciferase reporter increase in mESCs, primary screen, esBAF inhibitor project, mouse ES cells, Bmi1 luciferase knock-in, single point | 24 h; 100% = twice the neutral-well signal | reporter increase, % at 12.5 µM | 350,000 tested, 2% active | AID 602393, 2012; in the data active = activation above about 40%; inconclusive = no clear call, values can overlap the other calls;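 also: 0% = median of the plate's neutral control wells and 100% = double that signal; a rise in the Bmi1 reporter signal indicates esBAF inhibition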
# SMARCA2 act – SMARCA2 (BRM) function activators, primary screen, cell-based, luminescence, high throughput | MG213 cells, MMTV-luciferase reporter, dexamethasone, overnight | activation, % at 9.1 µM | 370,000 tested, 1% active | AID 652017, 2013; in the data active = activation above about 7.8%;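 also: 0% = vehicle wells and 100% = reference activator wells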
# ASAP1 inh – inhibitors of human ASAP1 ArfGAP activity, primary screen, biochemical, fluorescence polarization. inhibition, % at 16.5 µM. AID 624377, 2012. Arf-GAP with SH3 domain, ANK repeat and PH domain-containing protein 1 (Homo sapiens), …. 360,000 tested, 0.19% active. ASAP1-stimulated ARF1 GTP hydrolysis, GDP FP detection; in the data active = inhibition above about 25%;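 also: 0% = vehicle with enzyme and substrate and 100% = no enzyme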
# Target sequence (Q9ULH1 325-724 limits assumed): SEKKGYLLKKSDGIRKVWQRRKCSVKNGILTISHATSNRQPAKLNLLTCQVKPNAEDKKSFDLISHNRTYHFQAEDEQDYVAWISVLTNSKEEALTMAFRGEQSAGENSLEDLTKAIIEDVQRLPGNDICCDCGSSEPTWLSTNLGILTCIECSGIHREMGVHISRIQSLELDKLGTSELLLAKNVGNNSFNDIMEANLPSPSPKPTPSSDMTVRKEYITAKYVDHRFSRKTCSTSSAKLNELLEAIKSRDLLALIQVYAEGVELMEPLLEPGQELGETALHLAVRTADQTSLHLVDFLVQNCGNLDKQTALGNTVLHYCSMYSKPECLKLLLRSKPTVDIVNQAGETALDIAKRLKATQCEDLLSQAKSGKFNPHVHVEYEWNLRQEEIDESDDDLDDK
# ARFGAP1 inh – inhibitors of rat ARFGAP1 GAP activity, primary screen, biochemical, fluorescence polarization, GDP tracer; 360,000 tested, 0.26% active; Arfgap1-stimulated ARF1 GTP hydrolysis, GDP FP detection; ADP-ribosylation factor GTPase-activating protein 1 (Rattus norvegicus), Q62848; inhibition, % at 16.5 µM;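 active = inhibition above a per-plate limit, mean inhibition of low control wells plus 3 SD, cut at about 25% in these data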;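 also: 0% = DMSO wells with enzyme and 100% = wells lacking Arfgap1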
# Target sequence (Q62848 1-136 limits assumed): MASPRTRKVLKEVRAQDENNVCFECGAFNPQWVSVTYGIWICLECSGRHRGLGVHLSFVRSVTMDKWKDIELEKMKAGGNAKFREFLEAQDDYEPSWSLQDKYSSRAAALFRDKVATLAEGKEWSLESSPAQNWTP
#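 system = rat Arfgap1 catalytic domain, aa 1-136 | technique = FP, GDP Alexa 633 tracer displaced from anti-GDP antibody, 620/688 nm | compound = one concentration, 16.5 µM, DMSO 1.26% | medium = HEPES-based buffer, pH 7.5 | timing = compound-enzyme preincubation 20 min, reaction 120 min, detection 60 min, 25 °C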
# * hit, by the source's call; ? = inconclusive; / = not tested or not shown.
SMILES,esBAF inh,SMARCA2 act,ASAP1 inh,ARFGAP1 inh
O=C(Cn1cnc2ccccc2c1=O)c1ccc2ccccc2c1,35,0,-11,6
Oc1c(C=Nc2ccccc2)sc2ccccc12,/,3,-7,0
Cc1noc(C)c1COC(=O)c1ccc(-c2nc3ccccc3s2)s1,65*,1,12,3
COc1ccc(-c2nc3ccccc3nc2-c2ccccc2)cc1,-1,0,1,-14
COCCn1c(=O)[nH]c2cc(C(=O)Nc3cc(OC)c(OC)c(OC)c3)ccc2c1=O,-7,-1,18,8
C[C@@H]1CCCCO[C@@H](CN(C)S(=O)(=O)c2cccs2)[C@@H](C)CN([C@H](C)CO)C(=O)c2cc(NC(=O)C3CCCCC3)ccc2O1,6,/,/,/
Cc1nn(-c2ccccc2)c(N)c1N=Nc1ccc(Cl)cc1,80*,4,6,2
C[C@@H]1CN([C@@H](C)CO)C(=O)c2cc(NS(=O)(=O)c3cn(C)cn3)ccc2O[C@@H](C)CCCCO[C@H]1CN(C)C(=O)c1ccncc1,-1,/,/,/
CCOC(=O)c1sc(NC(=O)C2CCC2)cc1C,50*,4,4,-7
Cc1cccc(/C(N)=N/OC(=O)Cc2cccs2)c1,48*,4,-3,0
Cc1ccccc1OCCCn1c(=O)sc2ccccc21,54*,2,5,1
Cc1noc(C)c1NC(=O)Nc1ccc2c(c1)C(=O)N([C@H](C)CO)C[C@H](C)[C@H](CN(C)Cc1ccc(C(F)(F)F)cc1)OCCCC[C@H](C)O2,-2,/,/,/
O=C(O)c1cccc(Nc2ncnc3c2cnn3-c2ccccc2)c1,8,4,-8,-16
Cn1cccc1/C=C1\SC(=Nc2ccc(O)cc2)NC1=O,/,3,15,4
CC(C)(C)C(=O)/C=C(N)/C=C/c1ccccc1,57*,4,-7,9
O=C(CSc1nnc(-c2ccco2)n1Cc1ccccc1)OC1CCCCC1,68*,2,9,-2
Cc1ccccc1S(=O)(=O)NCC[C@H]1CC[C@H](NC(=O)C2CCCCC2)[C@H](CO)O1,-3,/,/,/
C/C(=C\C(=O)c1ccc(C)o1)Nc1ccc2c(c1)OCO2,66*,1,9,6
COc1ccccc1S(=O)(=O)N[C@H]1C=C[C@H](CC(=O)N2CCN(C)CC2)O[C@@H]1CO,3,/,/,/
Cc1ccc(C(=O)c2oc3ccccc3c2N)cc1,88*,2,8,-5
CCN(CCS(=O)(=O)c1ccc(Cl)cc1)C(=O)Nc1ccccc1,-9,-2,-7,-2
C[C@H](CO)N1C[C@H](C)[C@H](CN(C)C(=O)C2CCC2)Oc2cc(-c3cccnc3)ccc2S1(=O)=O,3,/,/,/
O=C(CSc1nnc(-c2cccc(Br)c2)o1)N1CCNC1=O,62*,5,-12,5
CCCC(=O)Nc1ccc2c(c1)OC[C@H](C)N(Cc1ccc(-c3ccccn3)cc1)C[C@@H](C)[C@@H](OC)CN(C)C2=O,1,/,/,/
CCOc1cc2c(C#N)c(N3CCCC3)nc(N)c2c(N)n1,-1,1,10,1
SMILES,esBAF inh,SMARCA2 act,ASAP1 inh,ARFGAP1 inh
Cc1ccc(NC(=O)CCC(=O)c2ccc(F)cc2)cc1Cl,-7,-2,-13,7
CCCC1(C)Nc2ccccc2-c2nc3ccccc3n21 (configuration not stated),67*,4,-9,-8
CCCc1nc2ccc(C)cn2c1Cc1cccc(Cl)c1,45*,-1,0,-3
CC1CCCC(C)N1C(=O)CSc1nc2ccccc2s1 (configuration not stated),75*,1,17,-2
Cc1ccc(C2=NNC(c3cccc(F)c3)S2)cc1 (configuration not stated),/,1,-2,-8
Fc1cccc2sc(N3CCCCC3)nc12,/,7,16,13
Cc1noc(C)c1S(=O)(=O)N(C)C[C@H]1Oc2ccc(NC(=O)NC3CCCCC3)cc2CC(=O)N([C@@H](C)CO)C[C@@H]1C,-2,/,/,/
CO[C@@H]1CN(C)C(=O)c2ccc(NS(=O)(=O)c3ccccc3)cc2OC[C@H](C)N(Cc2cccnc2)C[C@@H]1C,-4,/,/,/
CN(C)c1ncnc2c1ncn2CCn1cnc2c(N(C)C)ncnc21,0,-2,-18,-6
COc1ccc(C#CC2=CC(=O)CC(C)(C)C2)cc1,45*,1,6,-1
CC(c1nccs1)N(C)C(=O)c1cn(Cc2cccc3ccccc23)nn1 (configuration not stated),48*,2,10,-1
CN(C)CCNC(=O)c1cc2c(s1)-c1ccccc1OC2,-36,1,8,-3
CCOc1ccc(CNC(=O)Nc2ccccc2)cc1,47*,3,5,8
CC(C)(C)c1ccc(C(=O)c2c[nH]c(C(=O)NCc3cccnc3)c2)cc1,55*,0,5,2
O=c1oc(CCO)cc2ccc(-c3ccc4[nH]ccc4c3)cc12,50*,5,5,10
Cc1ccc(C(=O)O/N=C(\N)c2ccc(Br)cc2)cc1C,53*,3,-4,4
Nc1nc(-c2ccc(-c3ccccc3)cc2)cs1,59*,3,23,3
Nc1ccn(Cc2cccc(F)c2)n1,-3,2,-14,-6
Cc1ccc(-c2csc(C(O)c3ccccc3)n2)cc1C (configuration not stated),53*,0,15,-2
COCCNC(=O)C[C@H]1CC[C@H]2[C@@H](COC[C@H](O)CN2C(=O)Nc2ccccc2OC)O1,1,/,/,/
C[C@H](CO)N1C[C@H](C)[C@H](CN(C)S(=O)(=O)c2cn(C)cn2)OCCCC[C@H](C)Oc2ccc(NC(=O)CCC(F)(F)F)cc2C1=O,2,/,/,/
C[C@H](CO)N1C[C@H](C)[C@@H](CN(C)C(=O)C2CCOCC2)Oc2ncc(-c3ccccc3F)cc2C1=O,6,/,/,/
N/C(=N\OC(=O)Cc1cccs1)c1ccc(Cl)cc1,81*,4,-7,-6
C[C@@H]1CCCCO[C@@H](CN(C)Cc2ccc(C(=O)O)cc2)[C@H](C)CN([C@H](C)CO)C(=O)c2cc(NS(=O)(=O)c3ccc(F)cc3)ccc2O1,-4,/,/,/
COc1cc(/C=N/N(C)C)cc(Br)c1O,-4,-5,-9,5
SMILES,esBAF inh,SMARCA2 act,ASAP1 inh,ARFGAP1 inh
COc1ccc(CCNC(=O)C2CC(c3ccccc3[N+](=O)[O-])=NO2)cc1 (configuration not stated),45*,5,-8,-1
O=C(/C=C/c1ccc(N2CCCCC2)c([N+](=O)[O-])c1)c1ccc(O)cc1,60*,5,11,8
CCNC(=S)NNC(=O)c1csc(C(C)C)c1,50*,3,-5,-11
CCOC(=O)c1c(-c2ccccc2)nc2cc(C)ccn12,52*,7,3,7
COc1ccccc1CN1CC(C(=O)NCc2c(F)ccc(C)c2F)CCC1=O (configuration not stated),51*,0,-5,-3
O=C(COc1ccccc1[N+](=O)[O-])Nc1cccnc1,45*,1,10,6

# Bioassay records: PubChem BioAssay, several laboratories
